The nature of data set [1]: melting temperature; fluorescence melt of hairpins on a sequencing array, two-state fit, raised by 9.35 °C to match UV melts. Conditions: sodium 0.088 M. In a few lines:
(§1)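 Bootstrapped two-state fits yielded melting temperature and folding enthalpy for library hairpins. Cy3 fluorescence, with annealed Cy3 and quencher oligos, was imaged on a sequenced MiSeq flow cell in 50 mM Na-HEPES pH 8.0, 25 mM NaCl in 2.5 °C steps up to 60 °C, and normalised to pre-quench Cy3 and to control constructs. Four replicates were combined by inverse variance, and fitted temperatures were raised by 9.35 °C to match UV melts.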

Data set [2] is described as follows: folding enthalpy; higher = less favourable; fluorescence melt of hairpins on a sequencing array, two-state fit. To be noted: sodium 0.088 M. The procedure, abridged: as §1

With GAGTAGCCGAAAGGCCTC (((..(((....)))))), the Tm in data set [1] was 38.4 °C. In addition, the folding enthalpy in data set [2] is -10.7 kcal/mol.

On to GAGTAGCGAAAGCTCCTC (((.(((....))).))), for which the Tm in data set [1] was found to be 39.5 °C. In addition, in data set [2], the folding enthalpy was -20 kcal/mol.

Regarding GAGTAGCGAAAGCTCTC (((.(((....)))))), the Tm in data set [1] stood at 46.2 °C. The folding enthalpy in data set [2] was -17.8 kcal/mol.

Turning to GAGTAGGGAAACCTACCC (.(((((....))))).), the Tm in data set [1] stood at 35.1 °C. Also, in data set [2], the folding enthalpy is -15.4 kcal/mol.

On to GAGTAGGGAAACCTATTC ((.((((....)))).)), for which the Tm in data set [1] worked out at 32.5 °C. For the same sequence, the folding enthalpy in data set [2] is -25.5 kcal/mol.

In the case of GAGTATGAAAATACTC ((((((....)))))), the Tm in data set [1] is 50.3 °C. Moreover, the folding enthalpy in data set [2] was -36.5 kcal/mol.

Regarding GAGTCAGGAAACTGGCTC (((.(((....))).))), in data set [1], the Tm is 54.1 °C. Also, in data set [2], the folding enthalpy was -43.1 kcal/mol.

For the sequence GAGTCCCGAAAGGGCCTC (((.(((....))).))), the Tm in data set [1] came to 52.4 °C. Also, in data set [2], the folding enthalpy was -26.6 kcal/mol.

Turning to GAGTCCCGAAAGGGCTC (((.(((....)))))), the Tm in data set [1] was 59.5 °C. In addition, in data set [2], the folding enthalpy was -25.5 kcal/mol.

Regarding GAGTCCGAAAGGAATCTC ((((((....)))..))), the Tm in data set [1] is 50.2 °C. In addition, the folding enthalpy in data set [2] was -18.8 kcal/mol.

As for GAGTCCGAAAGGACCCTC ((((((....)))..))), the Tm in data set [1] worked out at 43.5 °C. Also, in data set [2], the folding enthalpy is -10.3 kcal/mol.

In the case of GAGTCCGAAAGGAGGCTC ((((((....)))..))), the Tm in data set [1] came out at 47.4 °C. In data set [2], the folding enthalpy is -20.7 kcal/mol.

As to GAGTCCGAAAGGATGCTC ((((((....)))..))), the Tm in data set [1] amounted to 40.5 °C. Moreover, the folding enthalpy in data set [2] is -16.9 kcal/mol.

Regarding GAGTCCGAAAGGATTCTC ((((((....)))..))), in data set [1], the Tm was determined as 50.6 °C. For the same sequence, in data set [2], the folding enthalpy was -24.4 kcal/mol.

Consider GAGTCGCGAAAGCGCCTC (((.(((....))).))), for which the Tm in data set [1] is 54.8 °C. For the same sequence, the folding enthalpy in data set [2] was -23.7 kcal/mol.

Consider GAGTCGCGAAAGCGTCTC (((.(((....))).))), for which the Tm in data set [1] was 54.7 °C. Further, the folding enthalpy in data set [2] was -22.3 kcal/mol.

On to GAGTCGGCGAAAGCCCTC (((..(((....)))))), for which the Tm in data set [1] turned out to be 25.6 °C. Also, the folding enthalpy in data set [2] was -9.6 kcal/mol.

For GAGTCTCCGAAAGGACTC (((..(((....)))))), the Tm in data set [1] stood at 39 °C. In addition, the folding enthalpy in data set [2] is -21.8 kcal/mol.

On to GAGTGAACGAAAGTTCTC (((..(((....)))))), for which the Tm in data set [1] came to 29.9 °C. The folding enthalpy in data set [2] is -11.3 kcal/mol.

Take GAGTGACGAAAGTCCTC (((.(((....)))))): the Tm in data set [1] was 47.9 °C. Also, the folding enthalpy in data set [2] is -19.5 kcal/mol.

With GAGTGAGGAAACTTACTC ((((.((....)).)))), the Tm in data set [1] was 38.1 °C. Moreover, the folding enthalpy in data set [2] was -28 kcal/mol.

GAGTGCGAAAGCAACCTC ((((((....)))..))): the Tm in data set [1] turned out to be 37.7 °C. For the same sequence, the folding enthalpy in data set [2] was -13.5 kcal/mol.

Consider GAGTGCGAAAGCAAGCTC ((((((....)))..))), for which the Tm in data set [1] stood at 43.6 °C. Moreover, the folding enthalpy in data set [2] is -14.2 kcal/mol.

Turning to GAGTGCGAAAGCAGTCTC ((((((....)))..))), in data set [1], the Tm came to 58.1 °C. Also, the folding enthalpy in data set [2] is -23.7 kcal/mol.

On to GAGTGCGAAAGCATCTC ((((((....))).))), for which the Tm in data set [1] was 52.1 °C. Moreover, the folding enthalpy in data set [2] was -21 kcal/mol.

Take GAGTGCGGAAACACACCC (.(((.(....).))).): in data set [1], the Tm stood at 28.1 °C. Also, the folding enthalpy in data set [2] was -15.5 kcal/mol.

As for GAGTGCGGAAACGCGTTC ((..(((....)))..)), the Tm in data set [1] was 34.3 °C. For the same sequence, in data set [2], the folding enthalpy was -13 kcal/mol.

Take GAGTGCGGAAACGTGCTC (((..((....))..))): the Tm in data set [1] came to 49.5 °C. Besides, the folding enthalpy in data set [2] is -38 kcal/mol.

On to GAGTGGGGAAACCCACTC (((((((....))))))), for which the Tm in data set [1] is 67.7 °C. In data set [2], the folding enthalpy was -29.8 kcal/mol.

Consider GAGTGGGGAAACCTGCTC (((..((....))..))), for which, in data set [1], the Tm came to 39.8 °C. The folding enthalpy in data set [2] was -26.6 kcal/mol.

With GAGTGTCCGAAAGGACTC (((..(((....)))))), the Tm in data set [1] came out at 31.9 °C. For the same sequence, the folding enthalpy in data set [2] was -8.71 kcal/mol.

For the sequence GAGTGTGGAAACACATTC ((.((((....)))).)), in data set [1], the Tm amounted to 42.5 °C. For the same sequence, the folding enthalpy in data set [2] was -17.6 kcal/mol.

As for GAGTTACGAAAGTACCTC (((.(((....))).))), the Tm in data set [1] is 40.3 °C. Moreover, the folding enthalpy in data set [2] is -24.6 kcal/mol.

Regarding GAGTTCCGAAAGGAGCTC (((.(((....))).))), the Tm in data set [1] is 57.1 °C. For the same sequence, the folding enthalpy in data set [2] was -37 kcal/mol.

For GAGTTCCGAAAGGATCTC (((.(((....))).))), in data set [1], the Tm was 47.3 °C. Besides, in data set [2], the folding enthalpy is -29.3 kcal/mol.

Take GAGTTCGGAAACGAACTC (((((((....))))))): the Tm in data set [1] was 67.3 °C. In addition, the folding enthalpy in data set [2] is -39.4 kcal/mol.

For the origin of these results see the array DNA melting data of Ke et al. (doi:10.1101/2024.01.08.574731).
